A selection: hits, their analogues and other compounds. The true share with any hit is near 4.2%.
UPR XBP1 act – adaptive UPR (XBP1) activation. CHO-XBP1 luciferase reporter, IRE1-XBP1 UPR activation, luminescence; percent of tunicamycin response, DMSO as zero. activation, % at 20 µM. 0.33% of 330,000 active;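 active = versus positive control, 20 µM dose yields 30% or more activation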
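Assay system: IRE1-XBP1 luciferase reporter CHO line. Input: 1000 cells/well. Buffer or medium: F12 with 10% serum. Doses: 20 µM, 1% DMSO. Times: overnight seeding at 37 °C, 6 h compound treatment at 37 °C. Technique: Steady-Glo luciferase glow luminescence, 10 min after reagent addition.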
TMEM16A inh – mouse TMEM16A channel inhibition, primary screen; AID 588511; normalized B-score (activity score, 25-100; higher = stronger inhibition) at 10 µM; HEK293 TMEM16A/YFP iodide influx fluorescence, ionomycin; 1.2% of 310,000 active;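 active = ratio plate-corrected score three or more library SD toward inhibition, starting fluorescence score within five deviations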;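 also: score derived from kinetic fluorescence span divided by baseline fluorescence per well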
CHOP UPR activ – apoptotic UPR (CHOP) activation. CHO-CHOP luciferase reporter, luminescence; percent of tunicamycin response over DMSO baseline. activation, % at 10 µM. 0.34% of 330,000 active;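 active = at 10 µM dose, activation of 40% or more, normalized to positive control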
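Test system: CHO CHOP reporter cells. Input: 500 CHO-CHOP cells per well. Medium: F12 with 10% FBS. Technique: luciferase luminescence. Measure: percent activation relative to tunicamycin control. Dosing: 10 µM compound, 0.5% DMSO. Timing: 16-18 h cell attachment, then 6 h compound exposure, 37 °C.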
CHOP inhibitor – blocks CHOP induction under ER stress. CHO-K1 CHOP-promoter luciferase, tunicamycin-induced, 15-18 h. inhibition, % at 10 µM. 3.8% of 220,000 active. AID 2732;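 active = compounds that reduced the stress-induced luciferase reporter signal by more than about 70% of percent inhibition, limit read from the data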
Lipid droplet – modulators of hepatic lipid droplet formation; inhibition, % at 6.5 µM; 0.4% of 240,000 active; AML12 mouse hepatocytes, oleate lipid droplets, BODIPY imaging;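 active = lipid droplet intensity inhibited by at least 50%, with more than 500 cells counted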
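Assay system: AML12 hepatocytes (mouse); Probe or stimulus: oleic acid at 100 µM to induce lipid droplet formation; Dosing: compound at 6.5 µM only; Schedule: compound with oleate, overnight; Detection: fluorescence imaging, 20x objective, two fields per well; Measure: % inhibition of lipid droplet signal.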
ANO1 activ – activates or potentiates the mouse TMEM16A chloride channel | AID 623877 | 0.3% of 340,000 active | B-score at 10 µM | HEK293 TMEM16A/YFP-H148Q/I152L, iodide quench fluorescence; hits give low values | Q8BHY3;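 active = fluorescence-ratio B-score plate-corrected deviation score at least 3 library SD below zero, with starting fluorescence score within 5 deviations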;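 also: channel opened by trigger with iodide after compound preincubation; score built on the fluorescence ratio of max minus min over baseline; more negative score means more quench and so TMEM16A activation or potentiation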
CHOP inh conf – confirmation of CHOP induction inhibitors; shares compounds with CHOP inhibitor; CHO-CHOP promoter luciferase reporter, tunicamycin-induced, luminescence; inhibition, % at 10 µM; 45% of 2,100 active; AID 504437;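 active = mean of three repeat readings of reporter signal inhibition above a set limit, cut at about 70% in these data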
Hits are given with their value; – = inactive; ? = inconclusive; · = no result shown; ! = a repeat was not active.

SMILES	UPR XBP1 act	TMEM16A inh	CHOP UPR activ	CHOP inhibitor	Lipid droplet	ANO1 activ	CHOP inh conf
O=C1NCN(c2ccccc2)C12CCN(CCCC(c1ccc(F)cc1)c1ccc(F)cc1)CC2	–	–	–	106!	–	–	123
CCOC(=O)c1c(C)[nH]c(C(=O)COC(=O)c2ccccc2NC(=O)c2ccco2)c1C	–	–	–	–	·	–	·
Cn1c(=O)cc(SCC(=O)NCCC2=CCCCC2)c2ccc(Cl)cc21	–	–	–	97.5	–	–	90.4
O=C(Nc1ccccc1)Nc1nc(-c2ccc(F)cc2)cs1	–	–	–	105.9	–	–	–
Fc1cccc(/C=N/NC(=S)Nc2ccccc2Cl)c1	–	–	–	103.9	–	–	–
CC(=O)C1=C(c2ccc(Br)cc2)C(=O)c2ccccc2C1=O	·	–	·	109.6	–	–	107.7
NC(=S)n1[nH]c(-c2ccc([N+](=O)[O-])cc2)c(N=Nc2ccc(Cl)cc2)c1=O	·	·	·	106.8	–	–	113.5
CCOCCOC(=O)c1[nH]c2c(c1C)C(=O)CC(c1ccc(OC)c(OC)c1)C2 (stereo not given)	–	–	–	·	–	–	·
CC(C)(C)c1cc(CN2CCCC(O)C2)c(O)c(C(C)(C)C)c1 (stereo not given)	–	–	–	107.2	–	–	108.7
COc1ccccc1-c1nc(-c2ccccn2)no1	–	–	–	–	·	–	·
Cc1cccc(C)c1NC(=O)CNC(=O)c1c(-c2ccccc2)noc1C	–	·	–	·	·	–	·
COC(=O)c1cc2sc(Cl)cc2n1CC(=O)Nc1cccc(SC)c1	–	–	–	99.1	·	–	–
Cc1ccc(NC(=O)C2=C(C(=O)O)CCCC2)cc1Br	–	–	–	·	–	–	·
NNC(=O)c1cc(-c2cccs2)nc2ccccc12	–	–	–	–	–	–	·
Clc1ccccc1/C=N/NC1=Nc2cccc3cccc1c23	–	–	–	98.5	–	–	–
CCC1CCc2c(sc(NC(=O)c3cccnc3)c2C(N)=O)C1 (stereo not given)	–	–	–	–	–	–	·
Cc1ccc(S(=O)(=O)NCc2ccc(C(=O)NCCCN3CCC(Cc4ccccc4)CC3)cc2)cc1	–	–	–	–	–	–	·
CCCN=C1N(C)C[C@@H]2[C@@H]3C(=O)N(C)C(=O)[C@@H]3[C@](C)(C(=O)OC)N12	–	·	–	·	·	·	·
CCCn1nc(C(=O)OCC(=O)Nc2cccc(OC)c2)c2ccccc2c1=O	–	–	–	–	–	–	·
CN(C)S(=O)(=O)c1ccc(C(=O)Nc2nnc(SCc3cccc4ccccc34)s2)cc1	–	–	–	103.2	?	–	–
O=C1CC(C(=O)N2CCN(c3ccccn3)CC2)CN1Cc1ccccc1Cl (stereo not given)	–	–	–	·	·	–	·
Cc1cccc(OCCn2c(NC(=O)c3ccco3)nc3ccccc32)c1	–	–	–	104.0	–	–	–
COc1cc(/C=N/N=C(/C(=O)c2ccccc2)c2ccccc2)cc(OC)c1O	–	–	–	99	–	–	–
O=[N+]([O-])c1ccc(/C=N/N=C/c2ccc([N+](=O)[O-])o2)o1	·	·	·	108.2	–	–	134.5
CCOC(=O)C1=C(Cc2ccc(F)cc2)C(=O)c2ccccc2C1=O	–	–	125.3	108.0	–	–	–
SMILES	UPR XBP1 act	TMEM16A inh	CHOP UPR activ	CHOP inhibitor	Lipid droplet	ANO1 activ	CHOP inh conf
CC(=O)Oc1ccc(C(=O)NC(C)CCc2ccccc2)cc1 (stereo not given)	–	–	–	·	·	–	·
C=CCC(Nc1ccccc1)C12C=CC(O1)C(C(=O)OC)=C2C(=O)OC (stereo not given)	–	–	–	112	–	–	–
COc1cc(NS(=O)(=O)c2ccc(NC(=S)NC(=O)c3sc4ccccc4c3Cl)cc2)ncn1	·	–	·	100	–	–	–
CC(=O)N1CCCc2cc(S(=O)(=O)N3CCCC(C(=O)Nc4cccc(C)c4)C3)ccc21 (stereo not given)	–	–	–	·	–	–	·
O=C(COc1ccccc1[N+](=O)[O-])N(Cc1cccc(Br)c1)C1CCS(=O)(=O)C1 (stereo not given)	–	–	–	·	–	–	·
Cc1cccc(OCCn2c(=S)[nH]c3ccccc32)c1	–	–	–	–	–	–	·
Cc1cc(NC(=O)NC2(C(F)(F)F)Oc3ccc(Cl)cc3O2)no1 (stereo not given)	–	–	–	98.9	–	–	114.3
Cc1cc(Nc2ccccc2)nc(-c2ccccc2O)n1	–	–	–	96	–	–	100
NCCNc1ccc([N+](=O)[O-])c(Sc2nc3ccccc3[nH]2)c1	–	–	–	–	–	–	·
NC(=O)CC(NC(=O)c1ccc(Br)cc1)c1ccc(NCc2ccc(F)c(F)c2)c([N+](=O)[O-])c1 (stereo not given)	–	–	–	–	–	–	·
Cc1ccc(NCC(=O)N/N=C/c2cccc(Br)c2)cc1	–	–	–	–	–	–	·
Nc1ccc(Br)cc1Br	–	–	–	–	–	–	·
CC1CCN(C(=O)CSc2nc(C(C)C)nc3c2c(=O)n(C)c(=O)n3C)CC1	–	–	–	·	–	–	·
COc1ccc(NC(=O)CN(C)CC(=O)NCC(=O)Nc2ccc(F)cc2)cc1	–	–	–	·	·	–	·
CC1=NN(c2nc(-c3ccc(C)cc3)cs2)C(=O)C1N=Nc1ccccc1O (stereo not given)	–	–	–	106.5	–	–	76.8
CC1CCN(S(=O)(=O)c2ccc3c(c2)C(=NO)c2cc(S(=O)(=O)N4CCC(C)CC4)ccc2-3)CC1	–	–	–	108.1	·	–	138.5
CCCN1C=CC(=C2C(=O)c3ccccc3C2=O)C=C1	–	–	–	103.2	–	–	125.5
COc1ccccc1C(=O)Oc1ccc(C(C)C)cc1	–	–	–	98.6	–	–	117.7
COC(=O)c1ccc(COC(=O)CNC(=O)c2cccs2)cc1	–	–	–	·	–	–	·
CCN(CC)S(=O)(=O)c1cccc(NC(=O)COC(=O)CCC(=O)c2cccs2)c1	–	–	–	–	–	–	·
COC(=O)c1cc(NC(=S)Nc2cc(Cl)cc(Cl)c2)cc(C(=O)OC)c1	–	100	–	101.3	–	–	98.6
CCCc1cc(C(=O)Nc2cc(Br)ccc2O)no1	–	–	–	·	–	–	–
O=S(=O)(Nc1ccccc1)c1ccc(-c2csnn2)cc1	–	–	–	–	–	–	·
CCc1nnc(NC(=O)c2sc3nc4c(cc3c2N)CCCCCC4)s1	–	–	–	104.6	–	–	–
COC(=O)c1[nH]c2ccc(F)cc2c1NC(=O)Nc1ccc(OC)cc1	–	–	–	–	·	–	·
Cc1cccc(N/N=C(\C=N\N)C(=O)c2ccc(Br)cc2)c1	–	–	–	103.4	–	·	–
CN1/C(=C/C(=O)c2nc(S(C)(=O)=O)ncc2Cl)C(C)(C)c2ccccc21	–	–	–	·	·	–	117
CCOc1ccc(CN2CCN(S(=O)(=O)c3ccc(NC(C)=O)cc3)CC2)cc1	–	–	–	–	–	–	·
O=C(CNc1cccc(C(F)(F)F)c1)N/N=C/c1cccc(Br)c1	–	–	–	99	–	–	108
